Test results from ChEMBL document CHEMBL4138271, “Crystal Structures and Human Leukemia Cell Apoptosis Inducible Activities of Parthenolide Analogues Isolated from Piptocoma rufescens” (J Nat Prod, 2018).
Activity calls are given as the source filed them. The calls are words filed in the database; no cut-off is given here.

What was measured:
MOLM-13 [1] = assay: Cytotoxicity against human MOLM13 cells after 72 hrs by MTS assay; type: functional, cell-based; settings: MOLM-13, 72 h
EOL1 [2] = assay: Cytotoxicity against human EOL-1 cells after 72 hrs by MTS assay; type: functional, cell-based; settings: EOL1, 72 h
HT-29 = assay: Cytotoxicity against human HT-29 cells after 72 hrs by MTS assay; type: functional, cell-based; settings: HT-29, 72 h
MOLM-13 [3] = assay: Synergistic antileukemic activity against human MOLM13 cells assessed as concentration required for <= 75% cell survival after 72 hrs in presence of midostaurin by CellTiter 96 AQueous One solution cell proliferation assay; type: functional
EOL1 [4] = assay: Synergistic antileukemic activity against human EOL-1 cells assessed as concentration required for <= 75% cell survival after 72 hrs in presence of midostaurin by CellTiter 96 AQueous One solution cell proliferation assay; type: functional
MOLM-13 [5] = assay: Induction of apoptosis in human MOLM13 cells assessed as live cells at 3 uM after 24 hrs by Annexin-V FITC/7-AAD staining based flow cytometric method (reference value: 86.8%); type: functional
MOLM-13 [6] = assay: Induction of apoptosis in human MOLM13 cells assessed as early apoptotic cells at 3 uM after 24 hrs by Annexin-V FITC/7-AAD staining based flow cytometric method (reference value: 11.8%); type: functional
MOLM-13 [7] = assay: Induction of apoptosis in human MOLM13 cells assessed as late apoptotic cells at 3 uM after 24 hrs by Annexin-V FITC/7-AAD staining based flow cytometric method (reference value: 1.43%); type: functional
MOLM-13 [8] = assay: Induction of apoptosis in human MOLM13 cells assessed as necrotic cells at 3 uM after 24 hrs by Annexin-V FITC/7-AAD staining based flow cytometric method (reference value: 0%); type: functional
MOLM-13 [9] = assay: Induction of apoptosis in human MOLM13 cells assessed as live cells at 6 uM after 24 hrs by Annexin-V FITC/7-AAD staining based flow cytometric method (reference value: 86.8%); type: functional
MOLM-13 [10] = assay: Induction of apoptosis in human MOLM13 cells assessed as early apoptotic cells at 6 uM after 24 hrs by Annexin-V FITC/7-AAD staining based flow cytometric method (reference value: 11.8%); type: functional
MOLM-13 [11] = assay: Induction of apoptosis in human MOLM13 cells assessed as late apoptotic cells at 6 uM after 24 hrs by Annexin-V FITC/7-AAD staining based flow cytometric method (reference value: 1.43%); type: functional
MOLM-13 [12] = assay: Induction of apoptosis in human MOLM13 cells assessed as necrotic cells at 6 uM after 24 hrs by Annexin-V FITC/7-AAD staining based flow cytometric method (reference value: 0%); type: functional
MOLM-13 [13] = assay: Induction of apoptosis in human MOLM13 cells assessed as live cells at 12 uM after 24 hrs by Annexin-V FITC/7-AAD staining based flow cytometric method (reference value: 86.8%); type: functional
MOLM-13 [14] = assay: Induction of apoptosis in human MOLM13 cells assessed as early apoptotic cells at 12 uM after 24 hrs by Annexin-V FITC/7-AAD staining based flow cytometric method (reference value: 11.8%); type: functional
MOLM-13 [15] = assay: Induction of apoptosis in human MOLM13 cells assessed as late apoptotic cells at 12 uM after 24 hrs by Annexin-V FITC/7-AAD staining based flow cytometric method (reference value: 1.43%); type: functional
MOLM-13 [16] = assay: Induction of apoptosis in human MOLM13 cells assessed as necrotic cells at 12 uM after 24 hrs by Annexin-V FITC/7-AAD staining based flow cytometric method (reference value: 0%); type: functional
EOL1 [17] = assay: Induction of apoptosis in human EOL-1 cells assessed as live cells at 3 uM after 24 hrs by Annexin-V FITC/7-AAD staining based flow cytometric method (reference value: 97.5%); type: functional
EOL1 [18] = assay: Induction of apoptosis in human EOL-1 cells assessed as early apoptotic cells at 3 uM after 24 hrs by Annexin-V FITC/7-AAD staining based flow cytometric method (reference value: 1.94%); type: functional
EOL1 [19] = assay: Induction of apoptosis in human EOL-1 cells assessed as late apoptotic cells at 3 uM after 24 hrs by Annexin-V FITC/7-AAD staining based flow cytometric method (reference value: 0.535%); type: functional
EOL1 [20] = assay: Induction of apoptosis in human EOL-1 cells assessed as necrotic cells at 3 uM after 24 hrs by Annexin-V FITC/7-AAD staining based flow cytometric method (reference value: 0.032%); type: functional
EOL1 [21] = assay: Induction of apoptosis in human EOL-1 cells assessed as live cells at 6 uM after 24 hrs by Annexin-V FITC/7-AAD staining based flow cytometric method (reference value: 97.5%); type: functional
EOL1 [22] = assay: Induction of apoptosis in human EOL-1 cells assessed as early apoptotic cells at 6 uM after 24 hrs by Annexin-V FITC/7-AAD staining based flow cytometric method (reference value: 1.94%); type: functional
EOL1 [23] = assay: Induction of apoptosis in human EOL-1 cells assessed as late apoptotic cells at 6 uM after 24 hrs by Annexin-V FITC/7-AAD staining based flow cytometric method (reference value: 0.535%); type: functional
EOL1 [24] = assay: Induction of apoptosis in human EOL-1 cells assessed as necrotic cells at 6 uM after 24 hrs by Annexin-V FITC/7-AAD staining based flow cytometric method (reference value: 0.032%); type: functional
EOL1 [25] = assay: Induction of apoptosis in human EOL-1 cells assessed as live cells at 12 uM after 24 hrs by Annexin-V FITC/7-AAD staining based flow cytometric method (reference value: 97.5%); type: functional
EOL1 [26] = assay: Induction of apoptosis in human EOL-1 cells assessed as early apoptotic cells at 12 uM after 24 hrs by Annexin-V FITC/7-AAD staining based flow cytometric method (reference value: 1.94%); type: functional
EOL1 [27] = assay: Induction of apoptosis in human EOL-1 cells assessed as late apoptotic cells at 12 uM after 24 hrs by Annexin-V FITC/7-AAD staining based flow cytometric method (reference value: 0.535%); type: functional
EOL1 [28] = assay: Induction of apoptosis in human EOL-1 cells assessed as necrotic cells at 12 uM after 24 hrs by Annexin-V FITC/7-AAD staining based flow cytometric method (reference value: 0.032%); type: functional
MOLM-13 [29] = assay: Induction of apoptosis in human MOLM13 cells assessed as caspase-3 activation at 10 uM after 72 hrs by immunoblotting analysis; type: functional, cell-based
In short: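 MOLM-13 cells treated 72 h with test compounds at 10 μM or PKC412 at 10 nM. Cells washed in ice-cold PBS, lysed at 10^8 cells/mL in NP-40 hypertonic buffer (pH 7.5) with protease/phosphatase inhibitors, then run on SDS-PAGE and PVDF. Blots probed 12 h with rabbit monoclonal cleaved caspase-3 (Asp175), β-actin as loading control. Representative of three independent experiments.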

EOL1 [30] = assay: Induction of apoptosis in human EOL-1 cells assessed as caspase-3 activation at 10 uM after 72 hrs by immunoblotting analysis; type: functional, cell-based
In short: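 EOL-1 cells (RPMI 1640, 10% FBS, 37 °C, 5% CO2) exposed 72 h; compounds at 10 μM, PKC412 at 10 nM. Harvested, PBS-washed, lysed in hypertonic NP-40 buffer with protease/phosphatase inhibitors; SDS-PAGE, PVDF transfer, rabbit monoclonal cleaved caspase-3 (Asp175) antibody 12 h, secondary 1 h, chemiluminescent detection; β-actin loading control. Representative blots of three independent experiments.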

[31] = biological target: Transcription factor p65 (Homo sapiens) (UniProt Q04206); assay: Inhibition of NFkappaB p65 in human MOLM13 cells at 10 uM after 72 hrs by immunoblotting method; type: cell-based
In short: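 MOLM-13 or EOL-1 cells treated 72 h at 10 μM. Cells washed in ice-cold PBS and lysed in hypertonic NP-40 buffer (10 mM HEPES pH 7.5, 0.5 M NaCl) with protease/phosphatase inhibitors. Protein measured by BCA; SDS-PAGE onto PVDF. Probed 12 h with rabbit monoclonal NF-κB-p65 antibody, goat β-actin as loading control, then chemiluminescence. Blots representative of three independent experiments.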

Chain of Transcription factor p65 (Homo sapiens) (Q04206 whole entry): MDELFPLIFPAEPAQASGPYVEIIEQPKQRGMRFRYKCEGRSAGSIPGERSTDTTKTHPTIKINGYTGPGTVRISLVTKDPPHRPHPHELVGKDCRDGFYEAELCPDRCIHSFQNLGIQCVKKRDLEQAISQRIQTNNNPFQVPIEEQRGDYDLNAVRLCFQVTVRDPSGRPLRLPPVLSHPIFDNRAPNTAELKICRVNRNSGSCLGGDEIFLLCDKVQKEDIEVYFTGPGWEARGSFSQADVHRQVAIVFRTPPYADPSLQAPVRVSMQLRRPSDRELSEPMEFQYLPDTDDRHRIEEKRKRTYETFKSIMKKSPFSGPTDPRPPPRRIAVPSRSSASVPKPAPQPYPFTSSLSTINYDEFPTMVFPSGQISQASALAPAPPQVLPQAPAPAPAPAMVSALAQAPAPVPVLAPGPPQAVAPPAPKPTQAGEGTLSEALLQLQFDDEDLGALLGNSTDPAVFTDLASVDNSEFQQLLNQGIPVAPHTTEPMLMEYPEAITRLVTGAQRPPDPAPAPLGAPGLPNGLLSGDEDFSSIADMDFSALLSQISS

C=C1C(=O)O[C@@H]2C[C@@H](C)CCC(=O)[C@](C)(OC(C)=O)C[C@H](OC(=O)/C(C)=C\C)[C@@H]12
IC50 (MOLM-13 [1]): 10 µM
IC50 (EOL1 [2]): 8 µM
IC50 (HT-29): 3 µM
Activity (MOLM-13 [3]): 4.9 µM
Activity (EOL1 [4]): 2.5 µM
Activity (MOLM-13 [5]): 94.7%
Activity (MOLM-13 [6]): 4.46%
Activity (MOLM-13 [7]): 0.817%
Activity (MOLM-13 [8]): 0.056%
Activity (MOLM-13 [9]): 93.6%
Activity (MOLM-13 [10]): 4.87%
Activity (MOLM-13 [11]): 1.19%
Activity (MOLM-13 [12]): 0.314%
Activity (MOLM-13 [13]): 36.6%
Activity (MOLM-13 [14]): 6.8%
Activity (MOLM-13 [15]): 39.7%
Activity (MOLM-13 [16]): 16.9%
Activity (EOL1 [17]): 97.9%
Activity (EOL1 [18]): 1.64%
Activity (EOL1 [19]): 0.417%
Activity (EOL1 [20]): 0.043%
Activity (EOL1 [21]): 97.7%
Activity (EOL1 [22]): 1.66%
Activity (EOL1 [23]): 0.545%
Activity (EOL1 [24]): 0.096%
Activity (EOL1 [25]): 93.4%
Activity (EOL1 [26]): 1.4%
Activity (EOL1 [27]): 4.7%
Activity (EOL1 [28]): 0.497%
Activity (MOLM-13 [29]): Active
Activity (EOL1 [30]): Active
inhibition [31]: Active
